In assay [1] the target is T1, Cannabinoid receptor 2 (Homo sapiens, UniProt P34972). Briefly: Displacement of [3H]CP55940 from recombinant human CB2 receptor expressed in HEK293 cell membrane incubated for 90 mins by beta scintillation counter method. It is filed as cell membranes. In a few lines: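 HEK293 membranes stably expressing human CB2 (50 µg protein/well) competed with 0.2 nM [3H]-CP55,940 (final) against test compound at 10⁻¹²–10⁻⁵ M in Tris-HCl 50 mM, EGTA 2.5 mM, MgCl₂ 5 mM, 0.1% fatty-acid-free BSA, pH 7.4; 90 min at 30 °C. Nonspecific binding defined with 10 µM GW405833.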
(Loss of bound radioactivity is the signal in a displacement assay; it reports binding, not function.)

The nature of assay [2]: Metal chelating activity assessed as Fe2+-compound complex formation incubated for 15 mins by Ferrozine based assay. In a few lines:
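FeSO₄ (25 µM) in water incubated with or without test compound (100 µM, DMSO) for 15 min at room temperature, 300 µL final. Ferrozine then added (1 mM final), shaken 15 min at room temperature. Absorbance of the ferrozine–Fe(II) magenta complex read at 562 nm; chelation seen as reduced complex formation.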

The target in assay [3] is T2, Fatty-acid amide hydrolase 1 (Homo sapiens, UniProt O00519).
T2 sequence (O00519 whole entry): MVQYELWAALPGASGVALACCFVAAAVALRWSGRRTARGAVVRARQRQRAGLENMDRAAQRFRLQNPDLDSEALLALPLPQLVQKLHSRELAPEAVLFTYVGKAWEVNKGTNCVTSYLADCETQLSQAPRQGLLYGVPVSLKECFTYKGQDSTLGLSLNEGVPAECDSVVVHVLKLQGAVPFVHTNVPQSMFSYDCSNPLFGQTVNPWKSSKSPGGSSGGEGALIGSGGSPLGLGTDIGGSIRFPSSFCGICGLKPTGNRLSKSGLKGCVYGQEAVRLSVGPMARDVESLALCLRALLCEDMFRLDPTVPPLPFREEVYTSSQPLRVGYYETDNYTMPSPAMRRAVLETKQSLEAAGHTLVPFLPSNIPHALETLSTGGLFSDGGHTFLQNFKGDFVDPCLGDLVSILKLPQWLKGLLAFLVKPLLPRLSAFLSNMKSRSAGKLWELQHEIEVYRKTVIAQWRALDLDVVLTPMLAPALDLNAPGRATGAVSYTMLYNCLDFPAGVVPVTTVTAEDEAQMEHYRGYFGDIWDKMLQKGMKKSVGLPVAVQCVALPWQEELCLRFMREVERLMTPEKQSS
Briefly: Inhibition of recombinant human FAAH using AMC-AA as substrate preincubated for 10 mins followed by substrate addition measured after 2 hrs by fluorometric assay. In a few lines: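 Human recombinant FAAH preincubated with inhibitor at various concentrations in Tris-HCl 125 mM, Na₂EDTA 1 mM, pH 9.0, 10 min at room temperature with shaking. AMC-AA substrate then added (1 µM final); fluorescence read every 30 s for 2 h at 37 °C (ex 340/em 450 nm). Percent inhibition from no-inhibitor controls and no-enzyme blanks; IC50 from at least three independent runs in triplicate.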

The subject of assay [4] is THP-1. The assay is described as follows: Antiinflammatory activity in LPS-activated human THP-1 monocytes assessed as decrease in IL-6 level incubated for 24 hrs by ELISA based qRT-PCR analysis. It is filed as functional, cell-based. In a few lines: (§1)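 THP-1 cells were seeded at 1 x 10⁵ cells/ml for 48 h. For macrophages, cells were differentiated with 0.01 µM PMA for 48 h; monocytes received no PMA. Cells were then given 24 h with or without 10 µg/ml LPS, plus ligands alone or with the CB2R inverse agonist JTE907 (10 µM). Cytokines were measured in 5 µL supernatant (from 1 x 10⁴ cells) by ProQuantum immunoassay, read as pg/ml from kit titration curves; n=3.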

Assay [5] relates to THP-1. Briefly: Antiinflammatory activity in human THP-1 macrophages assessed as decrease in IL-6 level incubated for 24 hrs by ELISA based qRT-PCR analysis. The assay is classed as functional, cell-based. In a few lines:
as §1
In general terms: In an ELISA, binding on a coated surface is turned into a signal by an enzyme label.

For assay [6], the system named is THP-1. The assay is described as follows: Antiinflammatory activity in human THP-1 macrophages assessed as increase in IL-10 level incubated for 24 hrs by ELISA based qRT-PCR analysis. The assay is classed as functional, cell-based. The method, boiled down: as §1
The target of assay [7] is T1, Cannabinoid receptor 2. Briefly: Agonist activity at human CB2 receptor overexpressed in CHO-K1 cells assessed as cAMP level incubated for 30 mins by luminescence based assay. It is filed as functional, cell-based. The method, boiled down:
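CHO-K1 cells overexpressing human CB2R were plated at 30 000 cells/well and held overnight at 37 °C, 5% CO2. Test samples were added as dose–response solutions with NKH-477 to stimulate adenylate cyclase, then incubated 30 min at 37 °C. cAMP was detected by luminescence after cell lysis. Values were normalized to NKH-477 alone as 100% response. Three independent experiments were run in triplicate.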
For orientation: cAMP levels reflect the balance of adenylyl cyclase and phosphodiesterase activity.

For assay [8], the target named is Cannabinoid receptor 2 (Mus musculus) (UniProt P47936). Briefly: Agonist activity at mouse CB2 receptor transfected in CHO-K1 cells assessed as beta2-arrestin recruitment incubated for 90 mins by luminescence based assay relative to control. The note with it: filed as agonist. The assay is classed as functional, cell-based. In a few lines: (§2)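 PathHunter eXpress kit using mouse CB2 receptor in CHO-K1 cells. Cells were seeded 48 h before the assay in kit medium. Compounds in cell plating reagent were incubated 90 min at 37 °C, 5% CO2. Working detection solution was then added for 60 min at room temperature to read β-arrestin recruitment.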

For assay [9], the target named is Cannabinoid receptor 2 (Mus musculus, UniProt P47936). The assay is described as follows: Agonist activity at mouse CB2 receptor transfected in CHO-K1 cells assessed as beta2-arrestin recruitment incubated for 90 mins by luminescence based assay. The assay is classed as functional, cell-based. In a few lines: as §2
Assay [10] addresses Cannabinoid receptor 1 (Homo sapiens, UniProt P21554). Briefly: […] human CB1 receptor in CHO cells incubated for 15 mins by plate reader analysis relative to control. The assay is classed as cell-based. In a few lines:
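CHO-CB1 C3 cells (human CB1) were seeded at 8000 cells/well in medium with dialyzed FBS and preincubated 15 min at 37 °C. Compounds or the CP55940 control were added for 15 min at 37 °C, then forskolin 10 µM for 5 min. cAMP was read by HTRF after 1 h at room temperature (λex 320 nm, λem 620-665 nm).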

The source made the active and inactive calls. The rule behind the calls is not given here. A value given as a limit tells only on which side of the number the result lay.

By Ki is commonly meant the dissociation constant of the complex between target and ligand, obtained from inhibition or displacement. For orientation: IC50 means the concentration that gives 50% inhibition. Usually EC50 stands for the concentration at which the effect is half-maximal. What is called Emax is the size of the effect at its maximum, as opposed to the concentration needed.

T1 sequence (P34972 whole entry): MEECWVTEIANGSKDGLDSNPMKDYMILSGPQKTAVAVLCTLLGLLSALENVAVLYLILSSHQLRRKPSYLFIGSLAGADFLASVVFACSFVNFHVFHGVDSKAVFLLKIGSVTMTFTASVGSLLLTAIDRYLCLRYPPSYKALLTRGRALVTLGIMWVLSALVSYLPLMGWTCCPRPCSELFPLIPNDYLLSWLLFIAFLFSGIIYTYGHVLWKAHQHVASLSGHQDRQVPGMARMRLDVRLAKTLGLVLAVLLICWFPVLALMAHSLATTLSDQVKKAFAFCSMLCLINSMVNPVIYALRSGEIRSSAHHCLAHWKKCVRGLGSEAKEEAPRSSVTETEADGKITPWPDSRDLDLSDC
Chain of Cannabinoid receptor 1 (P21554 whole entry): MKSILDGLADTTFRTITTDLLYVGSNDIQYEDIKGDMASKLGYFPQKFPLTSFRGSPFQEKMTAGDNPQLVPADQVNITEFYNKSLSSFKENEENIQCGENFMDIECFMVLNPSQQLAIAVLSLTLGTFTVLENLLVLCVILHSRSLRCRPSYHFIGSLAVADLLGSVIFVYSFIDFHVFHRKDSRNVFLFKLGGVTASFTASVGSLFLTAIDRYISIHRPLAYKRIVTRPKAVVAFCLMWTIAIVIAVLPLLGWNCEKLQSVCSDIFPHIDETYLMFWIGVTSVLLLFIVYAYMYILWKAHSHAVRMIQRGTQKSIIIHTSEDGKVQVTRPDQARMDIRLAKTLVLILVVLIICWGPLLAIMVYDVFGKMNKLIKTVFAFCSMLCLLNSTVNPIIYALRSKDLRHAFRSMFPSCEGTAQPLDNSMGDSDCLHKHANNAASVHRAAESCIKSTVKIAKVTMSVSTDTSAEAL
Chain of Cannabinoid receptor 2 (Mus musculus) (P47936 whole entry): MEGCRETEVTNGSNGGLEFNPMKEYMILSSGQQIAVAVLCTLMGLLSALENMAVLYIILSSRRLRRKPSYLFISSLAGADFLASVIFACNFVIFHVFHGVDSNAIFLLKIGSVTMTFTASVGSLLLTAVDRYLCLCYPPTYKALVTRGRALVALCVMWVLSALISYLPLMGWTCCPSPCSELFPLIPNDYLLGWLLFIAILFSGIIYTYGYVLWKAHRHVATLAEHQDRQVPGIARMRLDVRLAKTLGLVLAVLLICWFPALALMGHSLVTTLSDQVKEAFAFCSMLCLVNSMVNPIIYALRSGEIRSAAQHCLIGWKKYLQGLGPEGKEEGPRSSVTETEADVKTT
Chain of Cannabinoid receptor 2 (Mus musculus, UniProt P47936) (P47936 whole entry): as above

For `COc1cccc(C(=O)NC23CC4CC(CC(C4)C2)C3)c1O`, the Ki in assay [1] was 0.153 µM. In assay [2], the outcome was Active. Also, the IC50 in assay [3] was greater than 50 µM.
In the case of `COc1ccc(C(=O)NC23CC4CC(CC(C4)C2)C3)cc1OC`, the Ki in assay [1] is 3 µM. Further, the outcome in assay [2] was Active. Further, the IC50 in assay [3] is greater than 50 µM.
On the same counts, the results for `COc1ccc(C(=O)NC23CC4CC(CC(C4)C2)C3)cc1` are 2.45 µM, “Active” and greater than 50 µM.
As to `COc1cc(Br)cc(C(=O)NC23CC4CC(CC(C4)C2)C3)c1O`, the outcome in [2] was Active. For the same compound, the IC50 in assay [3] is 38.4 µM.
`COc1cccc(C(=O)NC23CC4CC(CC(C4)C2)C3)c1OC`: in assay [1], the Ki came out at 0.0876 µM. For the same compound, the outcome in assay [2] was Active. Moreover, the IC50 in [3] is greater than 50 µM.
Regarding `O=C(NC12CC3CC(CC(C3)C1)C2)c1ccc(OCc2ccccc2)cc1`, the Ki in assay [1] is 3.85 µM. Moreover, the outcome in assay [2] was Active. Besides, in assay [3], the IC50 turned out to be 19.5 µM.
In the same order, the values of `COc1cccc(C(=O)NC23CC4CC(CC(C4)C2)C3)c1` are 0.51 µM, “Active” and 32.3 µM.
For the compound `COc1ccccc1C(=O)NC12CC3CC(CC(C3)C1)C2`, the Ki in assay [1] is 0.387 µM. For the same compound, the outcome in assay [2] was Active. Further, the IC50 in assay [3] is 48.5 µM.
As for `O=C(NC1CCCCC1)c1cn(CCN2CCOCC2)c2cc(Cl)ccc2c1=O`, the outcome in [4], in [5] and in assay [6] was inactive.
For the compound `CCCC(C)(C)c1ccc2c(c1)OC(C)(C)[C@@H]1CC=C(C)C[C@@H]21`, the EC50 in [7] was found to be 0.169 µM.
Regarding `COc1cc(Br)cc(C(=O)NC23CC4CC(CC(C4)C2)C3)c1OC`, the Ki in assay [1] came out at 0.139 µM. The outcome in assay [2] was Active. In addition, the IC50 in assay [3] amounted to 44.6 µM.
Take `O=C(NC12CC3CC(CC(C3)C1)C2)c1ccc(O)cc1`: in assay [1], the Ki was 1.06 µM. Besides, the outcome in assay [2] was Active. The IC50 in [3] was greater than 50 µM.
Consider `O=C(NC12CC3CC(CC(C3)C1)C2)c1ccccc1`, for which the result in assay [2] was Active. Besides, the IC50 in assay [3] worked out at 23.4 µM.
For the compound `COc1cc(Br)cc(C(=O)NC23CC4CC(CC(C4)C2)C3)c1OCc1ccccc1`, in assay [1], the Ki is 3.2 µM. In assay [2], the result was Active. The IC50 in [3] was found to be 8.8 µM.
On to `O=C(NC12CC3CC(CC(C3)C1)C2)c1ccccc1O`, for which the outcome in assay [2] was Active. Besides, in [3], the IC50 is greater than 50 µM.
On to `CCCCCCC(C)(C)c1ccc([C@H]2C[C@@H](O)CC[C@@H]2CCCO)c(O)c1`, for which the Emax in [8] and in [10] was 100% in each case. Besides, the EC50 in assay [9] was 0.0004 µM.
On to `O=C(NC12CC3CC(CC(C3)C1)C2)c1cccc(O)c1`, for which the outcome in assay [2] was Active. In addition, the IC50 in assay [3] amounted to 25.6 µM.
In the case of `O=C(NC12CC3CC(CC(C3)C1)C2)c1cccc(OCc2ccccc2)c1`, the Ki in assay [1] is 0.313 µM. Moreover, the result in assay [2] was Active. Besides, in [3], the IC50 turned out to be 24.1 µM.
